Values after ≈ are worked out from the molar mass of the structure shown. Active and inactive are the calls of the source. No cut-off for these calls is given here.
Tests used:
[1] = Intrinsic clearance in human liver microsomes; assay type: ADME, Microsome
[2] = test system: Mus musculus; assay: Induction of emptying of gallbladder in C57BL/6J mouse at 6 mg/kg, po administered via SDD formulation measured at 1 hr; assay type: functional
Method in brief: (§1)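 Mouse gallbladder emptying model. Compounds were given orally, as amorphous material unless noted or as an SDD formulation where stated. Gallbladder emptying (%) was read at 1 h after 6 mg/kg. Gallbladder refilling was assessed at 24 h.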

[3] = Plasma clearance in Sprague-Dawley rat at 3 mg/kg, iv by HPLC/MS/MS analysis; assay type: ADME, organism-based; set-up: dose 3 mg/kg, route intravenous
Method in brief: (§2)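 Male Sprague-Dawley rats, n of 3, given a single 3.0 mg/kg iv dose or 6.0 mg/kg po dose. Plasma exposure was followed over time. Values are mean with standard deviation.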

[4] = Cmax in Sprague-Dawley rat at 6 mg/kg, po by HPLC/MS/MS analysis; assay type: ADME, organism-based; set-up: dose 6 mg/kg, route oral; settings: in vivo; method in brief: as §2
[5] = target: T1, Cholecystokinin receptor type A (Homo sapiens) (UniProt P32238); assay: Agonist activity at human CCK1 receptor expressed in CHO cells assessed as induction of calcium release by FLIPR assay relative to CCK8; assay type: functional, cell-based
T1 sequence (whole entry): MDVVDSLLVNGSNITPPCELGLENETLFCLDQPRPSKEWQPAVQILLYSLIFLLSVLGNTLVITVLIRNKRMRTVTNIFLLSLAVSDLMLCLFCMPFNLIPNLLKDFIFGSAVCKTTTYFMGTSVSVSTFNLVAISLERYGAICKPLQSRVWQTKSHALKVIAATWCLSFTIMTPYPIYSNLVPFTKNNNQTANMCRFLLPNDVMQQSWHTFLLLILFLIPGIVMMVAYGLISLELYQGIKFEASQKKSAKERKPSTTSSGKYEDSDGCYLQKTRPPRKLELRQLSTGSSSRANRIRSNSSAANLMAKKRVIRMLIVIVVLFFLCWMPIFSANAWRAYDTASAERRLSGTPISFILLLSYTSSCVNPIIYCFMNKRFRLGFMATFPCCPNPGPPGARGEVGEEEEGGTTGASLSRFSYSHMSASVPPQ
Method in brief: (§3)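 Calcium release was measured by FLIPR at the human CCK1 receptor. EC50 and efficacy were expressed as % agonism versus CCK-8. Values are mean ± standard error of at least three independent experiments.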

[6] = target: T2, Gastrin/cholecystokinin type B receptor (Homo sapiens) (UniProt P32239); assay: Agonist activity at CCK2 receptor by [35S]GTPgammaS binding assay; assay type: functional
T2 sequence (whole entry): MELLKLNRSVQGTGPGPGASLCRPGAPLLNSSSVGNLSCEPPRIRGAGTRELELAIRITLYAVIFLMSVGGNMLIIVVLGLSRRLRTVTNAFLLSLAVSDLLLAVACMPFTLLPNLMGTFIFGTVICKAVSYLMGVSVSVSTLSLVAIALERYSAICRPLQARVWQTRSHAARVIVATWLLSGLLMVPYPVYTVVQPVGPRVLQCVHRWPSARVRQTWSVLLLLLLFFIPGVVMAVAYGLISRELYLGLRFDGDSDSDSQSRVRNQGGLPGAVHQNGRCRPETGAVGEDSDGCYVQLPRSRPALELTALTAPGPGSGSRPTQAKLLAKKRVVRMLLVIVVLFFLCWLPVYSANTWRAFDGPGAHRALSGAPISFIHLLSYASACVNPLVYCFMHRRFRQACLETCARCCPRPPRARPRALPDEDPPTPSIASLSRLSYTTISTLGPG

[7] = target: T2, Gastrin/cholecystokinin type B receptor (Homo sapiens); assay: Agonist activity at CCK2 receptor assessed as calcium mobilization by FLIPR assay; assay type: functional
[8] = test system: Rattus norvegicus; assay: Antiobesity activity in Sprague-Dawley rat assessed as reduction in spontaneous food intake at 6 mg/kg, po measured at 4 hrs relative to vehicle; assay type: functional; set-up: scale not given: the % may be the effect or the level left
Method in brief: (§4)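 Rats were dosed orally at 6 mg/kg, as amorphous material unless stated or as a solid spray-dried dispersion (SDD). Spontaneous food intake was measured against vehicle at 4 h post-dose, and at 12 h where stated. Significance was P <0.05 versus vehicle unless noted.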

[9] = AUC (0 to tlast) in Sprague-Dawley rat at 3 mg/kg, iv by HPLC/MS/MS analysis; assay type: ADME, organism-based; set-up: dose 3 mg/kg, route intravenous; settings: plasma; method in brief: as §2
[10] = Volume of distribution at steady state in Sprague-Dawley rat at 3 mg/kg, iv by HPLC/MS/MS analysis; assay type: ADME, organism-based; set-up: dose 3 mg/kg, route intravenous; settings: in vivo, read-out: Vdss; method in brief: as §2
[11] = AUC (0 to tlast) in Sprague-Dawley rat at 6 mg/kg, po by HPLC/MS/MS analysis; assay type: ADME, organism-based; set-up: dose 6 mg/kg, route oral; settings: plasma; method in brief: as §2
[12] = test system: Rattus norvegicus; assay: Antiobesity activity in Sprague-Dawley rat assessed as reduction in spontaneous food intake at 6 mg/kg, po administered via SDD formulation measured at 4 hrs; assay type: functional; method in brief: as §4
[13] = species: Rattus norvegicus; settings: Sprague-Dawley, 6 mg/kg
[14] = test system: Rattus norvegicus; assay: Biliary clearance in Sprague-Dawley rat at 3 mg/kg, iv by HPLC/MS/MS analysis; assay type: ADME, organism-based; set-up: dose 3 mg/kg, route intravenous; settings: in vivo
[15] = test system: Rattus norvegicus; assay: Antiobesity activity in Sprague-Dawley rat assessed as reduction in spontaneous food intake at 6 mg/kg, po measured at 4 hrs in presence of 20 mg/kg CCK1R antagonist lorglumide relative to vehicle; assay type: functional
[16] = test system: Rattus norvegicus; assay: fCmax in Sprague-Dawley rat at 6 mg/kg, po by HPLC/MS/MS analysis; assay type: ADME, organism-based; set-up: dose 6 mg/kg, route oral; settings: in vivo; method in brief: as §2
[17] = test system: Rattus norvegicus; assay: Tmax in Sprague-Dawley rat at 6 mg/kg, po by HPLC/MS/MS analysis; assay type: ADME, organism-based; set-up: dose 6 mg/kg, route oral; settings: in vivo; method in brief: as §2
[18] = Oral bioavailability in Sprague-Dawley rat at 6 mg/kg by HPLC/MS/MS analysis; assay type: ADME, organism-based; settings: in vivo; method in brief: as §2
[19] = Half life in Sprague-Dawley rat at 3 mg/kg, iv by HPLC/MS/MS analysis; assay type: ADME, organism-based; set-up: dose 3 mg/kg, route intravenous; settings: in vivo; method in brief: as §2
[20] = Kinetic solubility of the compound at pH 6.5; assay type: physicochemical; settings: buffer
[21] = Blood clearance predicted from rat liver microsomes; settings: whole blood
[22] = Lipophilicity, log D of the compound at pH 7.4; assay type: physicochemical; settings: buffer
[23] = target: T3, Cholecystokinin receptor type A (Homo sapiens, UniProt P32238); assay: Displacement of [125I]CCK8 from human CCK1 receptor expressed in CHO cells; assay type: cell-based
T3 sequence (P32238 whole entry): T1 sequence (whole entry)
Method in brief: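 Binding IC50 at the human CCK1 receptor. Values are mean ± standard error of at least three independent experiments.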

[24] = Biliary clearance in Sprague-Dawley rat assessed as parent compound excretion into bile at 3 mg/kg, iv by HPLC/MS/MS analysis; assay type: ADME, organism-based; set-up: dose 3 mg/kg, route intravenous; settings: read-out: Activity
[25] = test system: Mus musculus; assay: Induction of emptying of gallbladder in C57BL/6J mouse at 6 mg/kg, po measured at 24 hrs; assay type: functional
Method in brief: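 Mice dosed orally; compound given as amorphous solid unless noted, with one analog in spray-dried dispersion formulation. Read-out is % gallbladder emptying after dosing.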

[26] = target: T4, Cholecystokinin receptor type A (Rattus norvegicus, UniProt P30551); assay: Agonist activity at rat CCK1 receptor expressed in CHO cells assessed as induction of calcium release by FLIPR assay; assay type: functional, cell-based
T4 sequence (P30551 whole entry): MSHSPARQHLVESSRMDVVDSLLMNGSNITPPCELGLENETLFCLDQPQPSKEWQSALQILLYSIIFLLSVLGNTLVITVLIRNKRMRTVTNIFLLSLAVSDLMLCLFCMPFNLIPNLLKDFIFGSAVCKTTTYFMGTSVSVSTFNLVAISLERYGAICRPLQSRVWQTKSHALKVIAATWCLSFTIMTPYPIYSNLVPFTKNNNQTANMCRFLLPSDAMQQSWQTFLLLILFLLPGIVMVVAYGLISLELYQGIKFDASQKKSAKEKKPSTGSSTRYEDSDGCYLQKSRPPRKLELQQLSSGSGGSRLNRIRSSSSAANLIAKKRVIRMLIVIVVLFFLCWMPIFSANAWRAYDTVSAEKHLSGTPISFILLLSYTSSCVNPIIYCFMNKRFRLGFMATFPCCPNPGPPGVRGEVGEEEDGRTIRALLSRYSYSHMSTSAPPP
Method in brief: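 Calcium release was measured by FLIPR at the rat CCK1 receptor to give EC50. Values are mean ± standard error of at least two independent experiments.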

[27] = target: T3, Cholecystokinin receptor type A; assay: Agonist activity at human CCK1 receptor expressed in CHO cells assessed as induction of calcium release by FLIPR assay; assay type: functional, cell-based; method in brief: as §3
[28] = target: T4, Cholecystokinin receptor type A; assay: Displacement of [125I]CCK8 from rat CCK1 receptor expressed in CHO cells; assay type: cell-based
Method in brief: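 Binding IC50 at the rat CCK1 receptor. Values are mean ± standard error of at least two independent experiments.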

[29] = test system: Mus musculus; assay: Induction of emptying of gallbladder in C57BL/6J mouse at 6 mg/kg, po measured at 1 hr; assay type: functional; method in brief: as §1
[30] = test system: Rattus norvegicus; assay: Antiobesity activity in Sprague-Dawley rat assessed as reduction in spontaneous food intake at 6 mg/kg, po measured at 4 hrs; assay type: functional; method in brief: as §4

| CLint scaled [1] [mL/min/kg] | Activity [5] [%] | Activity [6] | Activity [7] | solubility kinetic [20] [µM] | Compound | IC50 [23] [nM] | EC50 [26] [nM] | EC50 [27] [nM] | IC50 [28] [nM] | Activity [29] [%] | inhibition in vivo at 6 mg/kg [30] [%] | logD ([22]; read-out: logD) | other results |
| --- | --- | --- | --- | --- | --- | --- | --- | --- | --- | --- | --- | --- | --- |
| 199 | 53 | inactive | inactive | 0.94 (≈ 0.559 µg/mL) | CC(C)N(Cc1ccccc1)C(=O)CN1C(=O)[C@@H](Cc2c[nH]c3ccccc23)c2nnc(-c3ccccc3)n2-c2ccccc21 [CE-326597] | – | – | – | – | – | – | – | Activity [2]: 91%; clearance [3]: 41.7 mL/min/kg; Cmax [4]: 14.6 ng/mL; Activity [8]: -56%; AUC(0-t) [9]: 1190 ng·h/mL; Vd [10]: 3.7 L/kg; AUC(0-t) [11]: 42.5 ng·h/mL; inhibition in vivo at 6 mg/kg [12]: 56%; inhibition [13]: Active; CL_biliary [14]: 0.0277 mL/min/kg; inhibition (INH) [15]: 2.4%; fCmax [16]: 0.98 nM; Tmax [17]: 1.33 h; bioavailability [18]: 1%; half-life [19]: 1.37 h; clearance [21]: 47 mL/min/kg; logD [22]: 3.39 |
| 39.5 | 72.3 | inactive | inactive | 2.26 (≈ 1.35 µg/mL) | CC(C)N(Cc1ccccc1)C(=O)CN1C(=O)C(Cc2n[nH]c3ccccc23)c2nnc(-c3ccccc3)n2-c2ccccc21 (stereo unspecified) | 48.5 | 481 | 522 | 21 | 86.3 | 43 | 3.16 | – |

| Compound | CLint scaled [1] [mL/min/kg] | Activity [5] [%] | Activity [6] | Activity [7] | solubility kinetic [20] [µM] | IC50 [23] [nM] | EC50 [26] [nM] | EC50 [27] [nM] | IC50 [28] [nM] | Activity [29] [%] | inhibition in vivo at 6 mg/kg [30] [%] | logD ([22]; read-out: logD) | other results |
| --- | --- | --- | --- | --- | --- | --- | --- | --- | --- | --- | --- | --- | --- |
| CC(C)N(C(=O)CN1C(=O)[C@H](NC(=O)Nc2cccc(C(=O)O)c2)C(=O)N(c2ccccc2)c2ccccc21)c1ccccc1 | < 8 | 62.8 | – | – | 499 (≈ 302 µg/mL) | 131 | 63.8 | 283 | 52.6 | 82 | 52 | 1.09 | dose excreted [24]: 65%; Activity [25]: 91.4% |

— ChEMBL document CHEMBL1268842, “Discovery of N-benzyl-2-[(4S)-4-(1H-indol-3-ylmethyl)-5-oxo-1-phenyl-4,5-dihydro-6H-[1,2,4]triazolo[4,3-a][1,5]benzodiazepin-6-yl]-N-isopropylacetamide, an orally active, gut-selective CCK1 receptor agonist for the potential treatment of obesity” (Bioorg Med Chem Lett, 2010)
